This is an account of results in ChEMBL document CHEMBL2413035, “Synthesis and biological activity of benzo-fused 7-deazaadenosine analogues. 5- and 6-substituted 4-amino- or 4-alkylpyrimido[4,5-b]indole ribonucleosides” (Bioorg Med Chem, 2013).

The source made the active and inactive calls. The calls are words filed in the database; no cut-off is given here.

Data set [1] relates to Hepatitis C virus. Put plainly: Antiviral activity against HCV 1B infected in […] cells. It counts as functional, organism-based, Hepacivirus hominis. The settings on record: genotype 1b.
Data set [2] deals with Hepatitis C virus. Put plainly: Antiviral activity against HCV 2A infected in […] cells. The following applies: genotype 2a. The format is functional, organism-based, Hepacivirus hominis.
A further data set concerns HeLa S3. Put plainly: (§1) Cytotoxicity against human HeLaS3 cells after 3 days by XTT assay. The format is functional, cell-based. The gist of the method: (§2)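 ATCC lines HL60, HeLa S3, CCRF-CEM and HepG2 exposed to compound for 3 days. Viability read by metabolic XTT tetrazolium reduction.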
In another data set the test system is dengue virus type 2. Put plainly: Antiviral activity against Dengue virus 2 infected in Vero cells after 3 days by fluorescence microscopy. It counts as functional, organism-based. The settings on record: 72 h. The gist of the method:
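Vero cells, 20,000/well, seeded the day before in DMEM with L-glutamine, 2% FBS and penicillin/streptomycin. Two-fold serial compound dilutions added in triplicate; DENV-2 added 1 h later at MOI 0.3 IU/cell. Incubated 3 days at 37 °C, 5% CO2. Cells fixed and permeabilized, then stained with DENV-2-specific antibody and Cy3 anti-mouse IgG. Imaged by fluorescence microscopy; EC50 by nonlinear regression.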

Data set [3] concerns Hepatitis C virus. Put plainly: Antiviral activity against HCV 1A infected in […] cells. The following applies: subtype 1a. It counts as functional, organism-based, Hepacivirus hominis.
A short description of data set [4]: Cytotoxicity against african green monkey Vero cells after 48 hrs by XTT assay. It counts as cell-based. The following applies: chlorocebus sabaeus. The gist of the method: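 Vero monolayers incubated with serial compound dilutions for 48 h. XTT added for 4 h, and formazan quantified spectrophotometrically. CC50, the 50% cytotoxic concentration, derived by nonlinear regression.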
(In general: Formazan colour is commonly taken as a measure of viable cells.)

A short description of data set [5]: Cytotoxicity against human […] cells infected with HCV 2A. The format is cell-based.
The test system of another data set is CCRF-CEM. Put plainly: Cytotoxicity against human CCRF-CEM cells after 3 days by XTT assay. It counts as functional, cell-based. The settings on record: for IC50: 72 h. The gist of the method: as §2
Another data set relates to HL-60. Put plainly: Cytotoxicity against human HL60 cells after 3 days by XTT assay. It counts as functional, cell-based. The following applies: for IC50: HL-60, 72 h. The gist of the method:
as §2

In a further data set the test system is HepG2. Put plainly: Cytotoxicity against human HepG2 cells after 3 days by XTT assay. It counts as functional, cell-based. The settings on record: for IC50: HepG2, 72 h. The gist of the method: as §2
Data set [6] can be described thus: Cytotoxicity against human […] cells infected with HCV 1B. The format is cell-based.
Data set [7] is described as follows: Cytotoxicity against human […] cells infected with HCV 1A. It counts as cell-based.
A short description of data set [8]: Selectivity index, ratio of CC50 for african green monkey Vero cells to EC50 for Dengue virus 2 infected in Vero cells. The format is toxicity, cell-based. The settings on record: read-out: Ratio CC50/EC50.
A short description of data set [9]: as §1. The following applies: HeLa S3, 72 h. The format is functional, cell-based. The gist of the method:
as §2

Turning to `Nc1ncnc2c1c1cc(-c3ccsc3)ccc1n2[C@@H]1O[C@H](CO)[C@@H](O)[C@H]1O`, the concentration for a half-maximal effect (EC50) (in general, the concentration needed to bring the measured effect to its halfway point) in the data set on Hepatitis C virus [1] worked out at 7.38 µM; in the data set with Hepatitis C virus [2], 13.8 µM; in the data set with dengue virus type 2, 18.8 µM; in the data set with Hepatitis C virus [3], 10.1 µM. Moreover, the result with HeLa S3, with CCRF-CEM, with HL-60 and with HepG2 was inactive. The CC50 (in general, the concentration at which the toxic effect on the cells reaches its halfway point) at 48 h in data set [4] came to 46.3 µM. Besides, the cytotoxic concentration (CC50) in [5] amounted to 30.2 µM; in data set [6], 25.6 µM; in data set [7], 17.3 µM. The selectivity ratio in data set [8] worked out at 2.5.
On to `Nc1ncnc2c1c1c(Cl)cccc1n2[C@@H]1O[C@H](CO)[C@@H](O)[C@H]1O`, for which the EC50 was 0.32 µM with Hepatitis C virus [1], 1.28 µM with Hepatitis C virus [2], 0.85 µM in the data set with dengue virus type 2 and 0.53 µM with Hepatitis C virus [3]. For the same compound, the IC50 – broadly, the concentration that gives 50% inhibition – in data set [9] was 21 µM; with CCRF-CEM, 12 µM; with HL-60, 17 µM; in the data set on HepG2, 21 µM. In data set [4], this compound registered a CC50 at 48 h of 1.14 µM. Moreover, the half-maximal cytotoxic concentration (CC50) in data set [5] was found to be 1.66 µM; in data set [6], 1.71 µM; in [7] it was 1.16 µM. Also, the selectivity ratio in data set [8] was 1.3.
As for `Nc1ncnc2c1c1cc(-c3ccccc3)ccc1n2[C@@H]1O[C@H](CO)[C@@H](O)[C@H]1O`, the result in the data set with HeLa S3, in the data set on CCRF-CEM, in the data set on HL-60 and in the data set with HepG2 was inactive.
For the compound `OC[C@H]1O[C@@H](n2c3ccccc3c3c(C4CC4)ncnc32)[C@H](O)[C@@H]1O`, the result in the data set on HeLa S3, with CCRF-CEM, in the data set with HL-60 and in the data set on HepG2 was inactive.
Regarding `Nc1ncnc2c1c1ccccc1n2[C@@H]1O[C@H](CO)[C@@H](O)[C@H]1O`, the EC50 with Hepatitis C virus [1] was 11.1 µM; in the data set with Hepatitis C virus [2], greater than 44 µM; in the data set with dengue virus type 2, 39.6 µM; in the data set with Hepatitis C virus [3] it was 30.6 µM. For the same compound, the outcome in the data set with HeLa S3, in the data set on CCRF-CEM, in the data set with HL-60 and in the data set with HepG2 was inactive. In data set [4], this compound displayed a CC50 at 48 h of 43.5 µM. Moreover, the 50% cytotoxic concentration (CC50) in data set [5], in data set [6] and in data set [7] was greater than 44 µM in each case. The selectivity ratio in data set [8] was 1.1.
With `Nc1ncnc2c1c1cc(-c3ccco3)ccc1n2[C@@H]1O[C@H](CO)[C@@H](O)[C@H]1O`, the result in the data set on HeLa S3, with CCRF-CEM, in the data set on HL-60 and in the data set on HepG2 was inactive.
With `Nc1ncnc2c1c1c(-c3ccsc3)cccc1n2[C@@H]1O[C@H](CO)[C@@H](O)[C@H]1O`, the outcome in the data set with HeLa S3, in the data set with CCRF-CEM, with HL-60 and with HepG2 was inactive.
Consider `Nc1ncnc2c1c1cc(-c3ccoc3)ccc1n2[C@@H]1O[C@H](CO)[C@@H](O)[C@H]1O`, for which the outcome with HeLa S3, in the data set with CCRF-CEM, with HL-60 and in the data set with HepG2 was inactive.
For `Nc1ncnc2c1c1c(-c3ccccc3)cccc1n2[C@@H]1O[C@H](CO)[C@@H](O)[C@H]1O`, the result in the data set with HeLa S3, in the data set on CCRF-CEM, with HL-60 and with HepG2 was inactive.
Regarding `C[n+]1cnc2c(c1N)c1ccccc1n2[C@@H]1O[C@H](CO)[C@@H](O)[C@H]1O`, the result in the data set with HeLa S3, with CCRF-CEM, in the data set on HL-60 and in the data set with HepG2 was inactive.
Turning to `Nc1ncnc2c1c1cc(-c3cccs3)ccc1n2[C@@H]1O[C@H](CO)[C@@H](O)[C@H]1O`, the EC50 stood at 8.75 µM with Hepatitis C virus [1], 24.9 µM in the data set on Hepatitis C virus [2] and 10 µM in the data set on Hepatitis C virus [3]. The result with HeLa S3, in the data set with CCRF-CEM, with HL-60 and with HepG2 was inactive. Besides, the CC50 was greater than 44 µM in [5], greater than 44 µM in data set [6] and 18.1 µM in [7].
As for `Nc1ncnc2c1c1c(-c3ccco3)cccc1n2[C@@H]1O[C@H](CO)[C@@H](O)[C@H]1O`, the result in the data set on HeLa S3, in the data set with CCRF-CEM, in the data set with HL-60 and in the data set on HepG2 was inactive.
Consider `Cc1ncnc2c1c1ccccc1n2[C@@H]1O[C@H](CO)[C@@H](O)[C@H]1O`, for which the 50% effective concentration (EC50) in the data set with Hepatitis C virus [1] is 0.34 µM; with Hepatitis C virus [2], greater than 44 µM; in the data set on Hepatitis C virus [3] it was 0.56 µM. Further, the IC50 in data set [9] is 11 µM; in the data set with CCRF-CEM, 82 µM; in the data set with HL-60, 54 µM; in the data set with HepG2, 15 µM. Also, the half-maximal cytotoxic concentration (CC50) in data set [5], in data set [6] and in [7] was greater than 44 µM in each case.
As to `CN(C)c1ncnc2c1c1ccccc1n2[C@@H]1O[C@H](CO)[C@@H](O)[C@H]1O`, the 50% effective concentration (EC50) is 7.07 µM in the data set with Hepatitis C virus [1], greater than 44 µM in the data set with Hepatitis C virus [2] and 21.3 µM in the data set on Hepatitis C virus [3]. Also, the result in the data set with HeLa S3, in the data set with CCRF-CEM, with HL-60 and with HepG2 was inactive. Besides, the CC50 in data set [5], in data set [6] and in data set [7] was greater than 44 µM throughout.
For the compound `Nc1ncnc2c1c1cc(Cl)ccc1n2[C@@H]1O[C@H](CO)[C@@H](O)[C@H]1O`, the result in the data set on HeLa S3, with CCRF-CEM, with HL-60 and in the data set with HepG2 was inactive.
For the compound `Nc1ncnc2c1c1cc(-c3cc4ccccc4o3)ccc1n2[C@@H]1O[C@H](CO)[C@@H](O)[C@H]1O`, the EC50 with Hepatitis C virus [1] came out at 4.83 µM; in the data set on Hepatitis C virus [2], 8.77 µM; with dengue virus type 2, 15.4 µM; with Hepatitis C virus [3], 6.13 µM. Also, the IC50 was determined as 93 µM in [9], 32 µM with CCRF-CEM, 87 µM in the data set with HL-60 and 60 µM in the data set with HepG2. The compound also displayed a CC50 at 48 h in data set [4] greater than 100 µM. Besides, the 50% cytotoxic concentration (CC50) is 18 µM in data set [5], 28 µM in data set [6] and 14.5 µM in [7]. In addition, in [8], the selectivity ratio is greater than 6.5.
On to `CCCCc1cccc2c1c1c(N)ncnc1n2[C@@H]1O[C@H](CO)[C@@H](O)[C@H]1O`, for which the concentration giving a half-maximal response (EC50) is 8.81 µM in the data set on Hepatitis C virus [1], greater than 44 µM in the data set on Hepatitis C virus [2], 14.8 µM in the data set with dengue virus type 2 and greater than 44 µM with Hepatitis C virus [3]. Further, the outcome with HeLa S3, with CCRF-CEM, in the data set with HL-60 and in the data set with HepG2 was inactive. Moreover, the cytotoxic concentration (CC50) at 48 h in data set [4] stood at 62.9 µM. Besides, the CC50 in data set [5], in data set [6] and in data set [7] was greater than 44 µM each time. Also, in [8], the selectivity ratio is 4.3.
